# In the library only some 1.9% were active in any assay of this set; here they are far more common.
# Yeast superoxide: reduction of superoxide in aged yeast, primary screen, HTS; S. cerevisiae aged cells, superoxide DHE fluorescence; hits give low values; superoxide response (% of plate mean), % at 10 µM; 330,000 compounds, 0.18% hits;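 active means superoxide response under a set limit, about three screen SD below normal, cut at about 65% in these data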;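 further: yeast aged for seven days with compound at 30 °C before DHE staining; 100% = average MFI of all compound-treated wells on the plate with controls excluded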
# V-ATPase pH: regulators of yeast V-ATPase proton pumping, primary screen, pHLuorin cytosolic pH fluorescence; response, % at 10 µM; S. cerevisiae; 350,000 compounds, 0.37% hits; in the data active means response mostly above about 7.3%, no sharp cut-off; inactive means mostly below about 5.4%; further: actives read high
# MIN6 prolif: inducers of MIN6 beta-cell proliferation, primary screen, ATP luminescence, uHTS. MIN6 cells proliferation, ATPlite luminescence, 48 h; cells starved in 0.2% serum; 100% = growth in 10% serum. proliferation, % at 10 µM. 330,000 compounds, 0.29% hits. AID 2380, 2010;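 active means compounds whose signal lies at least 3.5 SD above the mean of all wells on their plate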;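 further: 0% = DMSO-treated cells in low-serum medium and 100% = 10% serum control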
# KLK7 zymogen act: proKLK7 zymogen activators, primary screen, biochemical, fluorescence intensity; Kallikrein-7 (Homo sapiens), P49862; purified proKLK7, EDANS-DABCYL substrate fluorescence; 100% is mature enzyme control, 0% vehicle; activation, % at 7 µM; 370,000 compounds, 0.9% hits; AID 652039, 2013;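 active means activation above the mean of all tested compounds plus 3 SD, computed per campaign excluding outliers beyond control limits, cut at about 13% in these data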
# Target sequence (P49862 whole entry, looked up): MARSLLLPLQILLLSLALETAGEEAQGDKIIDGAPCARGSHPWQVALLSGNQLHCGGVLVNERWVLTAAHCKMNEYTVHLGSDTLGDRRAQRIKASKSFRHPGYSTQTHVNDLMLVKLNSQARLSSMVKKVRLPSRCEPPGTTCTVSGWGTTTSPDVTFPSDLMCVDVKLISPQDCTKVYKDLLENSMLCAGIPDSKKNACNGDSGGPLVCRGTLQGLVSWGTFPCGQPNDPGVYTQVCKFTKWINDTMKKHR
# T cell HTS: modulators of CD8 T cell-vesicle binding, primary screen, mouse 2C CD8+ T cells, flow cytometry; 2C CD8+ T cell-vesicle binding; hits give low values; response (vesicle binding), % at 7 µM; 330,000 compounds, 0.068% hits; AID 2052, 2009;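 active means response, share of CD8 T cells binding vesicles, and their 90th percentile fluorescence all below set limits, cut at about 80% in these data, passing the limit was not always enough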;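 further: values below 100% mean blocked vesicle binding to the CD8+ T cells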
#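 System: murine 2C transgenic CD8+ T lymphocytes; also added: QL9-loaded Drosophila micro-vesicles; times: binding 1.5 h at 37 °C; measured by: flow cytometry, PE anti-B7-1 (FL2) versus Alexa647 anti-CD8 (FL8), PFA-fixed; control set: Peptide-free naked vesicles (low) and QL9 vesicles with 0.7% DMSO vehicle (high)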
# Rce1 inh: yeast Rce1p protease inhibitors, primary screen, biochemical, fluorescence, cell-free homogeneous; calls only; yeast membranes, quenched prenylated peptide cleavage fluorescence; CAAX prenyl protease 2 (Saccharomyces cerevisiae (strain ATCC 204508 / S288c)), Q03530; 290,000 compounds, 0.27% hits;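 active means fall in fluorescence gain of 50% or more versus controls, with final raw signal at or below 3038400; inconclusive means same 50% fall but final raw signal above 3038400; inactive means fall in fluorescence gain under 50%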;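 further: plate controls were neutral control wells for no effect and wells lacking membranes for full effect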
# Target sequence (Q03530 whole entry, looked up): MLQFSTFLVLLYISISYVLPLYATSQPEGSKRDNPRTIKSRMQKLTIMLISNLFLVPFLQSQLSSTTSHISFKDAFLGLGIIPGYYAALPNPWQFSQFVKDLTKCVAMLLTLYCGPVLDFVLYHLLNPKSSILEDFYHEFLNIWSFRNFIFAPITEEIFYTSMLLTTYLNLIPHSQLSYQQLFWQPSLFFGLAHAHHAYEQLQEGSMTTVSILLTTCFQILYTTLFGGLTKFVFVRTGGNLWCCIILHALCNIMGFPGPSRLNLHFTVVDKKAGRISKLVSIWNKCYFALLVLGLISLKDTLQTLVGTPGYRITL
# KLK7 act conf: proKLK7 zymogen activators, confirmation, biochemical, fluorescence intensity, triplicate. shares compounds with KLK7 zymogen act. purified proKLK7, EDANS-DABCYL substrate fluorescence; scaled: vehicle 0, mature enzyme 100. activation, % at 7 µM. 3,200 compounds, 68% hits. AID 686949, 2013;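 active means activation, as change over the incubation, above the mean of all tested compounds plus 3 SD, cut at about 13% in these data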
# EDANS interfere: EDANS-DABCYL substrate optical interference, artefact control for kallikrein-7 zymogen activator project, biochemical, fluorescence intensity, high throughput; no enzyme, 4 h; solvent 0%, active enzyme control 100%; 3,200 compounds, 80% hits; activation, % at 7 µM; shares compounds with KLK7 zymogen act;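 active means activation above the all-compound mean plus 3 SD, ignoring values outside control-based bounds, cut at about 4.8% in these data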;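 further: value is the 4 h activation minus the activation read at time zero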
# K7 EDANS ctr: optically interferes with EDANS-DABCYL fluorescence, kallikrein-7 activator counter-screen; AID 720493; EC50, µM; EDANS-DABCYL peptide fluorescence interference, no enzyme; shares compounds with KLK7 zymogen act; 250 compounds, 20% hits;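 active means compounds that raise the fluorescence signal in this interference counterscreen, with EC50 at or below 10 µM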;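 further: intact quenched peptide substrate alone read at 355 nm excitation and 520 nm emission; signal is fluorescence gain from T0 to T4 after four hours at room temperature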
# * marks the source's active call; other numbers are inactive results; i = inactive; ? = inconclusive; nt = not tested or not shown; + = active, no number.
SMILES,Yeast superoxide,V-ATPase pH,MIN6 prolif,KLK7 zymogen act,T cell HTS,Rce1 inh,KLK7 act conf,EDANS interfere,others
CCOc1ccc(C(=O)/C=C/Nc2ccc(S(=O)(=O)Nc3cc(C)nc(C)n3)cc2)cc1,100,nt,-2,147*,454,i,238*,177*,
Cc1cc(=O)n(CC(=O)O)c2ccccc12,92,-1,-4,0,785,i,nt,nt,
O=C(Nc1cccc(-c2nc3ccccc3[nH]2)c1)c1cccc(NC(=O)c2ccco2)c1,94,1,-6,34*,340,i,1,2,
CCN(CC)CCCn1c(C)cc2c(c1=O)C(c1cc(OC)c(OC)cc1OC)C(C#N)=C(N)O2 (stereo unspecified),103,5,-2,0,478,nt,nt,nt,
Cc1[nH]c2ccccc2c1CC(=O)Nc1ccc(N(C)c2cccnc2)c(-c2cccc(Cl)c2)c1,nt,nt,nt,0,nt,nt,nt,nt,
CCCC(=O)Nc1ccc(-c2cn3cccnc3n2)cc1,84,-3,0,58*,259,?,67*,63*,
COC(=O)c1ccccc1NCCO,86,1,0,6,122,i,nt,nt,
CC(=O)Nc1ccc(S(=O)(=O)Nc2cccc(-c3cn4cccnc4n3)c2)cc1,92,-3,-4,43*,194,i,7,7.8*,
CCCCN(CC)C(=O)c1cc2cc3ccc(OC)cc3nc2o1,100,1,-2,13*,354,i,-5,0,
CC(C)NC(=O)c1cc2c(=O)n3ccccc3nc2s1,95,0,0,76*,528,i,75*,81*,
COc1ccccc1CNC(=O)CN1C(=O)c2cccc(N)c2C1=O,86,0,-2,50*,299,i,-1,44*,
CCCCN1C(=S)NC[C@@H]1Cc1cccc2ccccc12,111,0,-1,-1,972,i,nt,nt,
CC1CCN(C(=O)c2[nH]cnc2C(=O)Nc2ccccc2)CC1,111,-4,0,0,218,nt,nt,nt,
O=C(NCc1ccc2c(c1)OCO2)c1ccco1,100,1,-1,1,300,i,nt,nt,
O=C(NCCc1cccc(Cl)c1)C1CCC(=O)N(Cc2ccc(Cl)cc2)C1 (stereo unspecified),90,0,-1,1,284,i,nt,nt,
COC(=O)c1cc(=O)nc2sc3cc(OC)ccc3n12,110,4,-2,29*,307,i,22*,24*,
N#CC1=C(N)Oc2cc(O)c(Cl)cc2C1c1ccccc1F (stereo unspecified),100,-6,-1,16*,157,i,-3,1,
Cc1coc2c1c(C)cc1oc(=O)c(CC(=O)N[C@H](C(=O)O)C(C)C)c(C)c12,98,-1,-2,23*,240,i,29*,37*,
COC(=O)COc1ccc2cc(-c3ccccc3)c(=O)oc2c1,121,-2,-1,102*,226,i,68*,66*,
CC(C)NC(=O)COc1ccc2c(c1)C(=O)CC(C)(C)O2,106,-2,1,37*,159,i,81*,85*,
O=C(NC1CCCCN(Cc2cccc(Cl)c2)C1=O)c1cccs1 (stereo unspecified),nt,nt,nt,0,nt,nt,nt,nt,
COc1cccc([C@@H](NC(=O)C(F)(F)F)[C@@H]2CCCC=C2c2ccccc2)c1,nt,nt,nt,0,nt,nt,nt,nt,
CC(C)CCNc1c(-c2cccs2)nc2ccccn12,101,1,2,144*,223,i,-8,-19,
CCCCn1c(=NC(=O)c2ccco2)c(C(=O)OCC)cc2c(=O)n3cccc(C)c3nc21,96,2,-3,18*,798,i,2,-1,
COC(=O)CNC(=O)COC(=O)c1cc(Cl)cc(Cl)c1N,98,2,-5,15*,348,i,53*,40*,K7 EDANS ctr=>69
SMILES,Yeast superoxide,V-ATPase pH,MIN6 prolif,KLK7 zymogen act,T cell HTS,Rce1 inh,KLK7 act conf,EDANS interfere,others
CC(=O)Nc1ccc2c3c(cccc13)C(=O)N(c1ccccc1)C2=O,101,2,1,59*,334,i,65*,71*,
CCCC(=O)Oc1ccc2c(C)cc(=O)oc2c1,115,-1,3,656*,243,i,686*,706*,
CCOC(=O)N1CCC2(CC1)NC(=O)c1ccccc1N2,nt,0,nt,21*,nt,nt,30*,24*,K7 EDANS ctr=>69
COCCn1c(=O)[nH]c(=O)c2c(C(F)(F)F)cc(-c3cccs3)nc21,105,5,0,31*,297,i,-13,-34,
Cc1ccccc1C(=O)N(C)[C@H]1C[C@H]2c3[nH]c4c(-c5ccccc5)cccc4c3CCN2C[C@H]1[C@H](C)O,nt,nt,nt,2,nt,nt,nt,nt,
CN(C)CCNc1oc(-c2cccc(Cl)c2)nc1C#N,92,-4,-2,59*,515,i,31*,34*,
COc1cc2c(cc1O)C(Cc1ccc(O)cc1)[N+](C)([O-])CC2 (stereo unspecified),96,0,-3,0,862,i,nt,nt,
CCC(NC(=O)Cc1c(C)c2c(cc(C)c3c(C)c(C)oc32)oc1=O)C(=O)O (stereo unspecified),106,-3,3,23*,199,i,16*,1,K7 EDANS ctr=>70
Cc1cc2nc(-c3ccc[nH]c3=O)[nH]c2cc1C,102,3,-5,68*,145,i,64*,71*,
COc1ccc(-c2cc(C(=O)Nc3ccc(S(N)(=O)=O)cc3)c3ccccc3n2)cc1OC,104,-20,-2,131*,180,i,77*,95*,
N#Cc1ccc(-c2cccc3nccn23)cc1,nt,nt,nt,78*,nt,nt,73*,68*,
COc1ccc(C2c3[nH]c4ccccc4c3CCN2CCCn2cccn2)c(C)c1C (stereo unspecified),91,1,-4,27*,249,i,19*,20*,
CC(=O)Oc1ccc(-c2cc3ccccc3oc2=O)cc1,93,0,-1,-4,i,i,nt,nt,
CCc1cc(=O)oc2c(CN3CCN(C)CC3)c(O)c(Cl)cc12,108,-4,2,69*,381,i,62*,70*,
COc1ccc(OC)c(/C=N/NC2=NS(=O)(=O)c3ccccc32)c1,86,4,5,51*,183,i,52*,46*,
